Results from ChEMBL document CHEMBL4725488, “Dual-Stage Picolinic Acid-Derived Inhibitors of Toxoplasma gondii” (ACS Med Chem Lett, 2020).
Converted amounts (≈) assume the structure as drawn. The source made the active and inactive calls. The rule behind the calls is not given here.

Tests used:
[1] = Selectivity index, ratio of CC50 for human HFF cells to EC50 for Toxoplasma gondii ME49 tachyzoites infected in human HFF cells; format: toxicity, cell-based
Outline: (§1)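 Selectivity index computed as CC50 in uninfected HFF cells (72 h exposure) divided by EC50 for the bradyzoite or tachyzoite growth assay run in the same HFF line.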

[2] = system: Toxoplasma gondii; assay: Antiparasitic activity against Toxoplasma gondii ME49 bradyzoite infected in human HFF-1 cells assessed as inhibition of parasitic growth preincubated for 48 hrs followed by [5,6-3H]uracil addition and measured after 24 hrs by liquid scintillation counting analysis; format: functional, organism-based
Outline: (§2)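 HFF host cells harbouring tachyzoites, or bradyzoites differentiated in vitro by base-mediated maturation, were exposed to compounds in dose–response format. EC50 was the concentration inhibiting 50% of parasites. Tested at least in triplicate (n ≥ 3) unless noted, some in duplicate (n = 2).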

[3] = Selectivity index, ratio of CC50 for human HFF cells to EC50 for Toxoplasma gondii ME49 bradyzoite infected in human HFF cells; format: toxicity, cell-based; outline: as §1
[4] = (§3) Cytotoxicity against HFF cells assessed as reduction in cell viability incubated for 72 hrs by Cell titer assay; format: cell-based; settings: human, HFF cells
Outline: (§4)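 Uninfected HFF cells exposed to compounds for 72 h. CC50 is the concentration that cuts cell viability by 50%. At least triplicate (n ≥ 3) unless noted, some in duplicate.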

[5] = system: Toxoplasma gondii; assay: Antiparasitic activity against Toxoplasma gondii ME49 tachyzoites infected in human HFF-1 cells assessed as inhibition of parasitic growth preincubated for 48 hrs followed by [5,6-3H]uracil addition and measured after 24 hrs by liquid scintillation counting analysis; format: functional, organism-based; outline: as §2
[6] = Stability in CD-1 mouse liver microsomes assessed as parent compound remaining measured after 60 mins by LC-MS method; format: ADME, Microsome; settings: for remaining at 1 h: CD-1, mouse, liver microsomes, read-out: Stabilty; for Stabilty: mouse, microsomes, 1 h
Outline: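 Mouse microsomes, reported as percent parent compound remaining after 1 h.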

[7] = Stability in CD-1 mouse plasma assessed as parent compound remaining measured after 60 mins by LC-MS/MS method; format: ADME, cell-free; settings: for remaining at 1 h: CD-1, mouse, read-out: Stabilty
Outline: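 Mouse plasma, reported as percent parent compound remaining after 1 h.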

[8] = Kinetic aqueous solubility of the compound in pH 7.4; format: physicochemical; settings: buffer, read-out: Kinetic_solubility
Outline: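 Kinetic aqueous solubility measured at pH 7.4.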

[9] = Lipophilicity log D of compound at pH 7.4; format: physicochemical; settings: buffer
Outline: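 LogD at pH 7.4, determined experimentally.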

[10] = Ratio of AUC in brain to plasma in male Balb/c mouse at 15 mg/kg, ip; format: ADME, organism-based; settings: read-out: BPR
Outline: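 Male BALB/c mice given a single 15 mg/kg ip injection as a clear solution of the sodium salt. Plasma sampled at 30 min and 2 h after dosing, brain at 2 h. Terminal mean AUC to 2 h determined for plasma (ng/mL) and brain (ng/g). Brain-to-plasma ratio taken from these AUCs.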

[11] = Protein binding in male Balb/c mouse at 15 mg/kg, ip; format: ADME, organism-based; settings: plasma, read-out: PB (converted)
[12] = Concentration at 2 hrs in male Balb/c mouse brain at 15 mg/kg, ip; settings: in vivo
[13] = system: HFF; assay: as §3; format: cell-based; settings: human, hff, 72 h; outline: as §4
[14] = Plasma concentration at 2 hrs in male Balb/c mouse plasma at 15 mg/kg, ip; settings: in vivo
[15] = system: Toxoplasma gondii; assay: Ex vivo inhibition of Toxoplasma gondii ME49 bradyzoite isolated from 30 days post infection brain of C57BL/6J mouse transferred to human HFF cells after 3 days using anti-BAG1 by fluorescence assay; format: functional; settings: time 72.0 hrs
Outline: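 Bradyzoites were harvested from brains of four infected mice 30+ days after infection, purified and transferred to HFF cells. Compound was added at 1, 3 or 6 × EC50 and incubated 3 days against a DMSO control. Monolayers were fixed, labelled with anti-BAG1 antibody against a bradyzoite-specific antigen, and imaged by fluorescence.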

[16] = biological target: T1, Hexokinase (Toxoplasma gondii) (UniProt Q969A8); assay: Inhibition of hexokinase in Toxoplasma gondii ME49 infected human HFF cells assessed as 13C6-glucose-6-phosphate treated at 2 x EC50 4 hrs postinfection for 5 hrs media changed with [13C6]-glucose; format: cell-based
T1 sequence (whole entry): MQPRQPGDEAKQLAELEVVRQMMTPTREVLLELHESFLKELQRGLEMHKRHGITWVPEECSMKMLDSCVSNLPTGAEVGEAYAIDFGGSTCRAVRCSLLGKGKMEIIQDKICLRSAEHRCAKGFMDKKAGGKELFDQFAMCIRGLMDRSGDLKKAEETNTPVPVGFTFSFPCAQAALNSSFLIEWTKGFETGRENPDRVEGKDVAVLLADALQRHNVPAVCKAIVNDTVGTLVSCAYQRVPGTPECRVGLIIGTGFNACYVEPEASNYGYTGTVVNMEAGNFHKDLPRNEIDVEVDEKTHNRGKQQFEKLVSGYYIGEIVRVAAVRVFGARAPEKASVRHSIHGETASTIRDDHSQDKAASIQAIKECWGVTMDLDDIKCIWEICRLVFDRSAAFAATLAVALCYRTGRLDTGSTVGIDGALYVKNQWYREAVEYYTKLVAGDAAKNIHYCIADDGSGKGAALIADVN
Outline: (§5)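 Infected HFF cells were treated 4 h postinfection with DMSO or compound (2 or 6 × EC50). After 5 h the medium was switched to glucose-free RPMI with 13C6-glucose and labelled for 10 min. Samples were rapidly quenched, processed and analysed by broad-spectrum mass spectrometry for 13C6-glucose-6-phosphate (hexokinase product) against DMSO.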

[17] = biological target: T1, Hexokinase (Toxoplasma gondii); assay: Inhibition of hexokinase in Toxoplasma gondii ME49 infected human HFF cells assessed as 13C6-glucose-6-phosphate treated at 6 x EC50 4 hrs postinfection for 5 hrs media changed with [13C6]-glucose; format: cell-based; outline: as §5
[18] = Permeability of compound by PAMPA-BBB assay; format: ADME; settings: read-out: permeability
Outline: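 Blood–brain barrier PAMPA, with permeability reported as Pe (10–6 cm/s).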

[19] = HFF cells, read-out: Selectivity ratio

Row | SMILES | selectivity ratio [1, 19] | EC50 ([2]; Toxoplasma gondii, ME49, HFF-1) [µM] | selectivity ratio [3, 19] | CC50 at 72 h [4] [µM] | EC50 ([5]; Toxoplasma gondii, ME49, HFF-1) [µM] | also measured
1 | COC(=O)c1cnc(Cl)cc1NC(=O)c1ccc(C(C)(C)C)cc1 | > 29.6 | > 10 | > 10 | > 50 | 1.69 | –
2 | CC(C)(C)c1ccc(C(=O)Nc2cc(Cl)ncc2C(=O)O)cc1 | – | > 10 | > 10 | 23.6 | > 10 | –
3 | COC(=O)c1ncc(Cl)cc1NC(=O)c1ccc(C(C)(C)C)cc1 | > 116 | 0.57 | > 87.7 | > 50 | 0.43 | remaining at 1 h [6]: 2.7%; remaining at 1 h [7]: 24.7%; solubility kinetic [8]: < 1.6 µM; logD ([9]; read-out: logD): 5.3
4 | CC(C)(C)c1ccc(C(=O)Nc2cc(Cl)cnc2-c2nnn[nH]2)cc1 | 1.5 | 2.45 | 0.5 | 1.2 | 0.8 | –
5 | CC(C)(C)c1ccc(C(=O)Nc2cc(Cl)cnc2C(N)=O)cc1 | – | > 10 | > 50 | > 50 | > 10 | –
6 | COc1ccc(C(=O)Nc2cc(Cl)cnc2C(=O)O)cc1 | > 7 | 2.41 | – | > 50 | 7.1 | selectivity ratio ([3]; HFF cells, read-out: Selectivity Index): > 20.7
7 | CC(C)(C)c1ccc(C(=O)Nc2cccnc2C(=O)O)cc1 | 8.1 | 2.16 | 4.2 | 9 | 1.11 | –
8 | CC(C)(C)c1ccc(C(=O)Nc2cc(Cl)cnc2C(=O)[O-])cc1.[Na+] | – | – | – | – | – | Kp [10]: 0.1; fraction unbound [11]: 0.005; Stabilty [6]: 100%; selectivity ratio [1]: 6.6; Stabilty ([7]; mouse, 1 h): 88.1%; EC50 ([2]; hff-1): 0.23 µM; brain concentration at 2 h [12]: 816 ng/g; solubility kinetic [8]: 164 µM; logD [9]: 2.6; selectivity ratio [3]: 9.1; CC50 [13]: 2.1 µM; plasma concentration at 2 h [14]: 7883 ng/mL; EC50 ([5]; hff-1): 0.32 µM
9 | COc1ccccc1C(=O)Nc1cc(Cl)cnc1C(=O)O | > 14.3 | 4.9 | > 10.2 | > 50 | 3.5 | –
10 | CC(C)(C)c1ccc(C(=O)Nc2ccc(Br)nc2C(=O)O)cc1 | > 9.7 | 3.96 | > 12.6 | > 50 | 5.14 | –
11 | O=C(Nc1cc(Cl)cnc1C(=O)O)c1ccccc1 | > 20.7 | 4.47 | > 11.2 | > 50 | 2.42 | –
12 | CC(C)(C)c1ccc(C(=O)Nc2cc(Cl)cnc2C(=O)O)cc1 [listing 1 of 2 here] | – | – | – | – | – | inhibition [15]: Active; inhibition [16]: inactive; inhibition [17]: inactive
13 | COc1cccc(C(=O)Nc2cc(Cl)cnc2C(=O)O)c1 | > 27.5 | 6.2 | > 8.1 | > 50 | 1.82 | –
14 | CC(C)(C)c1ccc(C(=O)Nc2cc(Cl)cnc2C(=O)O)cc1 [listing 2 of 2 here] | 10.4 | 0.35 | 7.1 | 2.5 | 0.24 | Stabilty [6]: 75.4%; remaining at 1 h [7]: 98.4%; Papp [18]: 6.9 ×10⁻⁶ cm/s; solubility kinetic [8]: 33 µM (≈ 11 µg/mL); logD ([9]; read-out: logD): 2.7
15 | CC(C)(C)c1ccc(C(=O)Nc2cc(Cl)c(-c3ccccc3)cc2C(=O)O)cc1 | – | 0.99 | – | > 50 | 0.46 | remaining at 1 h [6]: 69.2%; remaining at 1 h [7]: 100%; solubility kinetic [8]: 2.7 µM (≈ 1.1 µg/mL); logD ([9]; read-out: logD): 5.4
16 | Cc1ccc(C(=O)Nc2cc(Cl)cnc2C(=O)O)cc1 | 12.3 | 1.1 | 16.5 | 18.2 | 1.48 | –
17 | CC(C)(C)c1ccc(C(=O)Nc2cc(Cl)c(-c3ccccc3)nc2C(=O)O)cc1 | 86.1 | 0.41 | 118 | 48.2 | 0.56 | remaining at 1 h [6]: 85.1%; remaining at 1 h [7]: 97.1%; Papp [18]: 5.4 ×10⁻⁶ cm/s; solubility kinetic [8]: 6.4 µM (≈ 2.62 µg/mL); logD ([9]; read-out: logD): 3.9
18 | CC(C)(C)c1ccc(C(=O)Nc2cc(Cl)c(Br)nc2C(=O)O)cc1 | > 13 | 4.09 | > 12.2 | > 50 | 3.85 | –
